APJ ag: agonists of human apelin receptor APJ, primary screen, CHO-K1 cells, PathHunter beta-arrestin, luminescence | AID 2520, 2010 | 330,000 tested, 0.11% active | 0% DMSO wells, 100% apelin | P35414 | activation, % at 20 µM;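 active = activation more than six SD over the plate average, tested at 20 µM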;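 note: 0% = DMSO alone and 100% = apelin-13 at 10 nM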
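Test system – PathHunter CHO-K1 APJ (AGTRL-1) beta-arrestin reporter cells · Input – 1000 cells/well · Compound – single test compound dose, 20 µM final, 1% DMSO · Times – compound stimulation 90 min at 25 °C, detection 60 min · Technique – beta-gal luminescence · Read-out basis – APJ–arrestin association signal · Control set – negative DMSO alone, positive Apelin-13 at 10 nM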
EBI2 block: EBI2 receptor antagonists, beta-arrestin recruitment, primary screen, cell-based, luminescence, 7a,25-OHC stimulation, uHTS; G-protein coupled receptor 183 (Homo sapiens), P32249; inhibition, % at 5 µM; 7a,25-OHC stimulated; 360,000 tested, 0.81% active; in the data active = inhibition above about 38%;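 note: enzyme fragment complementation signal reports receptor beta-arrestin coupling in cells; 0% = agonist plus DMSO wells and 100% = wells without agonist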
Target sequence (P32249 whole entry, looked up, the tested form may be a part): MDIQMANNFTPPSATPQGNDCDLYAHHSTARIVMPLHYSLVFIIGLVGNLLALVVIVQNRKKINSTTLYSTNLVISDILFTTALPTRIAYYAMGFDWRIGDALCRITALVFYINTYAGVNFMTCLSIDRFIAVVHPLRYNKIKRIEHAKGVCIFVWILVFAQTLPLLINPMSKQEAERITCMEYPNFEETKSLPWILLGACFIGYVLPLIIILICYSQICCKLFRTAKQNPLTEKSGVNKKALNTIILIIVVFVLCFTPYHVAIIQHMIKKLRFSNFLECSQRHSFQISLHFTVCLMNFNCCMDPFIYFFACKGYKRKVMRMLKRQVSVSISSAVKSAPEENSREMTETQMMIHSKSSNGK
APJ antagonist: antagonists of human apelin receptor APJ, primary screen, CHO-K1 cells, beta-arrestin complementation, luminescence | P35414 | inhibition, % at 20 µM | 330,000 tested, 0.32% active | AID 2521, 2010;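 active = inhibition above about 40% at 20 µM, limit read from the data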;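 note: cells challenged with 10 nM apelin-13 agonist together with compound; plate controls were apelin-13 plus DMSO wells for no effect and DMSO wells lacking apelin-13 for full effect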
CXCR6 block: CXCR6 receptor inhibitors, primary screen, cell-based, beta-arrestin, luminescence, CHO-K1 PathHunter, 1536-well; C-X-C chemokine receptor type 6 (Homo sapiens), O00574; inhibition, % at 20 µM; 360,000 tested, 0.36% active; in the data active = inhibition above about 34%, passing the limit was not always enough;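 note: antagonist mode with CXCL16 agonist at 10 nM final; 0% = 10 nM CXCL16 with DMSO and 100% = unstimulated wells without agonist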
CCR6 antagonist: CCR6 receptor antagonists, primary screen, cell-based, CHO-K1, luminescence, beta-arrestin, uHTS | 340,000 tested, 0.49% active | C-C chemokine receptor type 6 (Homo sapiens), P51684 | AID 493098, 2011 | inhibition, % at 20 µM | CHO-K1 CCR6 PathHunter beta-arrestin, CCL20-stimulated;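 active = compounds whose inhibition of the agonist-driven luminescence signal at 20 µM reaches about 50%, limit read from the data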;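 note: cells stimulated with CCL20 at 14 nM final; plate controls were DMSO with CCL20 for no effect and DMSO without agonist for full effect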
Target sequence (P51684 whole entry, looked up): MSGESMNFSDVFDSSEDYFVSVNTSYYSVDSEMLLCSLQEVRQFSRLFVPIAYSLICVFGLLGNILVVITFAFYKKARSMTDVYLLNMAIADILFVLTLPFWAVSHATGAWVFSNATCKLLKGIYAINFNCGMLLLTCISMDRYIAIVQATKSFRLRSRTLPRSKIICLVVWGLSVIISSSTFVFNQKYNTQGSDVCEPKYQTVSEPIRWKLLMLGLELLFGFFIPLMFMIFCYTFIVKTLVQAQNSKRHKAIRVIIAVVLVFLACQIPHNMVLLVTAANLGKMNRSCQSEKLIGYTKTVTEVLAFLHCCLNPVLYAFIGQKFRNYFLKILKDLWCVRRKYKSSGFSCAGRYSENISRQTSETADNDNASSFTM
APJ antag conf: APJ antagonists blocking beta-arrestin recruitment, confirmation, cell-based, luminescence, single concentration, uHTS hits. shares compounds with APJ antagonist. antagonist mode. inhibition, % at 20 µM. 950 tested, 66% active; in the data active = inhibition above about 50%
CXCR6 antag conf: CXCR6 receptor antagonists, confirmation, cell-based, single concentration, beta-arrestin, luminescence. inhibition, % at 20 µM. shares compounds with CXCR6 block. 700 tested, 65% active. AID 602409, 2012. CHO-K1 CXCR6 PathHunter beta-arrestin;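 active = mean inhibition over four retests above 40%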;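 note: receptor stimulated with 10 nM CXCL16 agonist; beta-galactosidase fragment complementation upon beta-arrestin recruitment to receptor; plate controls were CXCL16 plus DMSO for no effect and DMSO without CXCL16 for full effect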
The depositor's hits bear a star; . = no result given. A selection: hits, their analogues and other compounds. The true share with any hit is near 1.5%.

SMILES | APJ ag | EBI2 block | APJ antagonist | CXCR6 block | CCR6 antagonist | APJ antag conf | CXCR6 antag conf
COc1cccc2sc(Nc3nc(-c4ccccn4)cs3)nc12 | -7.1 | 85.9* | 52.4* | 37.2 | . | 23.5 | .
CCC1CCCCN1S(=O)(=O)c1ccc(NC(=O)c2nc(S(C)(=O)=O)ncc2Cl)cc1 (stereo unspecified) | -7.5 | 11.0 | 59.6* | 88.2* | 98.0* | 91.5* | 81.8*
O=C(/C=C/c1cccc([N+](=O)[O-])c1)c1ccco1 | 0.1 | -10.1 | 20.3 | -0.2 | 19.8 | . | .
COc1ccc(S(=O)(=O)N2CCN(Cc3ccc4c(c3)OCO4)CC2)cc1F | -1.5 | -6.2 | -5.0 | -4.6 | 12.6 | . | .
CCOc1cc(/C=C2\SC(=O)N(CC(=O)Nc3ccccc3F)C2=O)cc([N+](=O)[O-])c1O | -7.2 | 5.5 | 54.0* | 27.6 | 39.6 | 78.6* | .
COC(=O)c1ccc2c(c1)C(C)(C)C(/C=C/c1ccccc1O)=[N+]2C | 1.2 | 15.8 | 62.9* | 67.9* | 89.5* | 124.2* | 93.0*
COc1cc(/C=N/NS(=O)(=O)c2ccc(C)c([N+](=O)[O-])c2)cc([N+](=O)[O-])c1O | -5.9 | 0.7 | 50.4* | 27.2 | 47.0 | 59.7* | .
CCOC(=O)c1c(-c2ccc(C)o2)csc1NC(=S)NC(=O)N(C)C | -4.8 | -11.6 | 45.5* | 44.4* | . | 42.4 | 62.1*
O=C(N/N=C(\c1ccccc1)c1cccnc1)c1cccc(F)c1 | -17.5 | 20.8 | 69.7* | 83.1* | 100.8* | 88.2* | 94.4*
COc1cc(C2C(C#N)=C(N)Oc3n[nH]c(-c4cccs4)c32)cc(OC)c1O (stereo unspecified) | -3.8 | -4.0 | 46.9* | 48.6* | 59.2* | 47.1 | 51.0*
COC(=O)c1ccc(C)c(-n2c(=O)n(Cc3ccccc3)c(=O)c3[nH]cnc32)c1 | -9.5 | 21.8 | 60.6* | 66.5* | 64.1* | 122.2* | 48.7*
NC(=O)C1CCN(C(=O)c2cccc(S(=O)(=O)N3CCCC3)c2)CC1 | 9.6 | -16.4 | -1.2 | -4.9 | 1.9 | . | .
CC12CCC(=O)N1C(C(=O)Nc1ccc(F)cc1)CS2 (stereo unspecified) | 3.6 | 2.1 | 14.4 | 2.8 | 7.7 | . | .
Cc1cccc(CSc2cccc3cccnc23)c1 | -14.3 | 45.0* | 56.3* | 65.7* | 72.1* | 84.0* | 74.3*
CCS(=O)(=O)c1ncc(Cl)c(C(=O)Nc2ccc(S(=O)(=O)N3CCCC(C)C3)cc2)n1 (stereo unspecified) | -7.7 | 50.2* | 77.7* | 87.2* | 94.0* | 104.2* | 77.9*
O=C(Cn1c(=O)c2cccn2c2ccccc21)Nc1cc(F)ccc1F | 3.2 | 1.7 | -21.6 | -5.1 | 9.6 | . | .
Cc1ccc(CS(=O)(=O)c2ncc(Cl)c(C(=O)Nc3ccc(OC(F)F)cc3)n2)cc1 | -4.8 | 42.9 | 42.1* | 75.7* | 71.1* | 51.8* | 67.3*
CN(CCO)c1cc(Sc2nc3ccccc3s2)c2nonc2c1[N+](=O)[O-] | -9.3 | 25.5 | 97.0* | 98.8* | 112.6* | 107.1* | 109.0*
Oc1cccc2ccc(/C=C/c3c(F)cccc3Cl)nc12 | -7.1 | 8.2 | 43.8* | 47.0* | 55.6* | 32.5 | 58.2*
CC(=O)N(c1ccccc1C)C1CCCC1 | 1.4 | -6.9 | 5.5 | -3.6 | 6.1 | . | .
COc1cc(/C=C/C(=O)N2C(=O)c3cccc(N)c3C2=O)cc(OC)c1OC | -4.8 | 10.0 | 6.7 | 1.6 | 28.0 | . | .
N#C/C(=N/Nc1ccc([N+](=O)[O-])cc1)C(=N)N1CCCCC1 | . | 5.9 | . | 24.5 | 37.2 | . | .
Cc1ccc(Nc2cc(C)nc(-c3ccccc3)n2)cc1 | -2.1 | 5.3 | -3.7 | 3.9 | 0.4 | . | .
Cc1ccc(/C=N/NC(=S)N2CCOCC2)cc1 | -6.3 | -4.1 | 51.1* | 49.6* | 76.2* | 64.7* | 73.9*
COC(=O)N1CCCCC1c1cc(C(=O)Nc2ccccc2Cl)no1 (stereo unspecified) | . | -3.4 | . | 8.4 | . | . | .
SMILES | APJ ag | EBI2 block | APJ antagonist | CXCR6 block | CCR6 antagonist | APJ antag conf | CXCR6 antag conf
Cc1ccccc1NC(=S)NNc1ncc(C(F)(F)F)cc1Cl | -7.6 | 17.2 | 44.7* | 44.7* | 69.6* | 70.3* | 52.6*
O=C(OCc1cn([C@H]2CN(C(=O)c3cccs3)[C@@H](c3ccc(Cl)cc3)C[C@@H]2O)nn1)c1ccccc1 | . | 11.3 | . | 4.3 | . | . | .
Cc1ccc(NS(=O)(=O)N2CCCCC2)cc1 | . | -12.8 | . | -11.7 | 7.5 | . | .
CC(C)c1cc(C(=O)NNC(=S)NC2CCCCC2)cs1 | -4.8 | 7.1 | -3.4 | 18.7 | 10.1 | . | .
CN(CC1CCCO1)S(=O)(=O)c1ccc(C(=O)Nc2ccc(S(N)(=O)=O)cc2)cc1 (stereo unspecified) | 6.1 | -16.1 | 3.4 | 2.8 | 1.2 | . | .
COc1ccc(-c2ccc3c(c2)[C@@H]2C[C@H](N(C)C(=O)Nc4ccccc4)[C@H]([C@H](C)O)C(=O)N2CC3)cc1 | . | 2.6 | . | 4.4 | 4.6 | . | .
COc1cc(/C=C/c2sc3ccccc3[n+]2CCCS(=O)(=O)[O-])ccc1O | -8.7 | 13.2 | 50.9* | 51.1* | 54.8* | 99.6* | .
FC(F)(F)c1cnc(NNC(=S)Nc2cccnc2)c(Cl)c1 | -7.2 | 20.4 | 63.0* | 70.7* | 87.3* | 65.0* | 66.6*
CN1C[C@@H]2[C@@H]3C(=O)N(Cc4ccccc4)C(=O)[C@@H]3[C@](Cc3ccccc3)(C1=O)N2C(=O)c1ccc(F)cc1 | . | -3.6 | . | -4.0 | 2.2 | . | .
O=C(Nc1nnc(SCc2ccc(F)cc2)s1)c1ccccn1 | -11.7 | 66.6* | 77.9* | 43.5* | 69.6* | 46.4 | 49.6*
CC1(C(=O)NS(=O)(=O)c2ccc(Cl)cc2)CCN1C(=O)Cc1cccs1 (stereo unspecified) | . | -3.2 | . | -0.4 | . | . | .
O=C(Nc1cccc(C(=O)N2CCOCC2)c1)C1CC1 | . | -0.6 | . | -6.5 | -10.8 | . | .
O=C1c2cccc3c([N+](=O)[O-])ccc(c23)C(=O)N1c1ccc(Cl)cn1 | -5.2 | 44.2* | 48.8* | 53.6* | 76.2* | 82.9* | 41.7*
O=C(Nc1ccc(F)cc1)c1csc(Cc2ccccc2)n1 | -3.5 | -4.2 | 4.1 | -1.3 | 4.2 | . | .
C=CCn1c(SCC(=O)Nc2ccc(-c3nc4ccc(C)cc4s3)cc2)nnc1-c1ccccc1 | . | -79.2 | . | 1.2 | -21.6 | . | .

High-throughput results as filed in PubChem.
